Laboratory results published in ChEMBL document CHEMBL1128413, “The serotonin 5-HT4 receptor. 1. Design of a new class of agonists and receptor map of the agonist recognition site” (J Med Chem, 1995).

Assays:
[1] = test system: 5-HT1A receptor (Sus scrofa); test: Binding affinity was evaluated by 5-hydroxytryptamine 1A receptor […] in the pig cortex by displacing 8-OH-DPAT
[2] = biological target: 5-hydroxytryptamine receptor 4 (Cavia porcellus) (UniProt O70528); test: 5-hydroxytryptamine 4 receptor agonist activity in the guinea pig ileum assay; type: functional, tissue-based
5-hydroxytryptamine receptor 4 (Cavia porcellus), sequence (O70528 whole entry): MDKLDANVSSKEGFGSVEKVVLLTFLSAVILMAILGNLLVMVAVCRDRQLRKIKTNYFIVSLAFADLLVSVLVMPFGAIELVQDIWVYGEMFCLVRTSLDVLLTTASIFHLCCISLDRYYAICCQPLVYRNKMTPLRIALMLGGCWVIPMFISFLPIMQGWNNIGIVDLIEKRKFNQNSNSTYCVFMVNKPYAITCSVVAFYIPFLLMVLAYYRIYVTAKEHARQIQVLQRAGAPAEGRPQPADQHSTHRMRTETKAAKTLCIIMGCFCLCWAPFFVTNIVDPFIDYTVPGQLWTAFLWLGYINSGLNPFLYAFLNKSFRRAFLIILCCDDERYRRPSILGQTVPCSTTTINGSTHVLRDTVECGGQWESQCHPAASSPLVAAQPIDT
Outline: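 Guinea pig ileum longitudinal muscle strips in tyrode solution with 0.1 μM methysergide. Twitch contractions (2–3 s) evoked by field stimulation with square-wave pulses (0.1 Hz, 2 ms) via platinum electrodes. Once a stable submaximal response is reached, noncumulative concentration–response curves are built for enhancement of twitch. Readouts are pD2 and efficacy relative to 5-HT.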

[3] = biological target: 5-hydroxytryptamine receptor 2A (Rattus norvegicus) (UniProt P14842); test: Binding affinity was evaluated by 5-hydroxytryptamine 2A receptor […] in the rat cortex by displacing ketanserin
5-hydroxytryptamine receptor 2A (Rattus norvegicus), sequence (P14842 whole entry): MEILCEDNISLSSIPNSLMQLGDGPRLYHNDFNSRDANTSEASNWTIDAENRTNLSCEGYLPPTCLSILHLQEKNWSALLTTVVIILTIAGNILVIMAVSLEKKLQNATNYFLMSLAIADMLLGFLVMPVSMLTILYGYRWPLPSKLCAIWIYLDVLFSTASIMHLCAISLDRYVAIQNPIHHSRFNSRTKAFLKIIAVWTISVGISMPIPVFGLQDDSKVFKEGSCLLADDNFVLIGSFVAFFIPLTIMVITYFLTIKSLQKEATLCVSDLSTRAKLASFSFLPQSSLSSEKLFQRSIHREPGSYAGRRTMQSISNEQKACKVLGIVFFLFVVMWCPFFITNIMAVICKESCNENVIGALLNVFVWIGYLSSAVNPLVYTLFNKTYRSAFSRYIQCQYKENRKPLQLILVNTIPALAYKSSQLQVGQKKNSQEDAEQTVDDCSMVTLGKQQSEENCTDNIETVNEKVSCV
Outline: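 Radioligand displacement with [3H]ketanserin on rat cortex membranes; Ki reported.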

[4] = biological target: Serotonin 3 (5-HT3) receptor (Homo sapiens) (UniProt P46098+A5X5Y0+O95264+Q70Z44+Q8WXA8); test: 5-hydroxytryptamine 3 receptor agonism in the guinea pig ileum by functional 5-HT3 receptor assay; type: tissue-based; conditions: Cavia porcellus, target entry is the homologue from another species
Outline: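 Guinea pig ileum in tyrode solution containing 0.1 μM methysergide. 5-HT3 receptor-mediated contractions recorded isotonically; concentration–response curves built noncumulatively.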

[5] = biological target: D(1A) dopamine receptor (Bos taurus) (UniProt Q95136); test: Binding affinity was evaluated by dopamine receptor D1 […] in the calf striatum by displacing SCH 23390; type: tissue-based
D(1A) dopamine receptor (Bos taurus), sequence (Q95136 whole entry): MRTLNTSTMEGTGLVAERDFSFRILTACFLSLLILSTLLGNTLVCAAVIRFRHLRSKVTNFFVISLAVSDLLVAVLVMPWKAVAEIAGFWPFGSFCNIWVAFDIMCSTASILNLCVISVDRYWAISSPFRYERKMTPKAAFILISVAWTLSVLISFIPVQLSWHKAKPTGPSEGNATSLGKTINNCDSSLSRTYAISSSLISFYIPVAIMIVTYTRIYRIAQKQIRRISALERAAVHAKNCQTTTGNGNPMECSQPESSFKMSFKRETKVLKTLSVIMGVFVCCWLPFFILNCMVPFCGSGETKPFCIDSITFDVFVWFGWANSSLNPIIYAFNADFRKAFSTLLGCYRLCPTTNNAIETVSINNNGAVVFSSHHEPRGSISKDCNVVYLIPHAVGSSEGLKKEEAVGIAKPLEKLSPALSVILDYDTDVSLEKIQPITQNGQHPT
Outline: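 Radioligand displacement with [3H]SCH 23390 on calf striatum membranes; Ki reported.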

[6] = biological target: D(2) dopamine receptor (Bos taurus) (UniProt P20288); test: Binding affinity was evaluated by Dopamine receptor D2 binding in the calf striatum by displacing spiperone; type: tissue-based
D(2) dopamine receptor (Bos taurus), sequence (P20288 whole entry): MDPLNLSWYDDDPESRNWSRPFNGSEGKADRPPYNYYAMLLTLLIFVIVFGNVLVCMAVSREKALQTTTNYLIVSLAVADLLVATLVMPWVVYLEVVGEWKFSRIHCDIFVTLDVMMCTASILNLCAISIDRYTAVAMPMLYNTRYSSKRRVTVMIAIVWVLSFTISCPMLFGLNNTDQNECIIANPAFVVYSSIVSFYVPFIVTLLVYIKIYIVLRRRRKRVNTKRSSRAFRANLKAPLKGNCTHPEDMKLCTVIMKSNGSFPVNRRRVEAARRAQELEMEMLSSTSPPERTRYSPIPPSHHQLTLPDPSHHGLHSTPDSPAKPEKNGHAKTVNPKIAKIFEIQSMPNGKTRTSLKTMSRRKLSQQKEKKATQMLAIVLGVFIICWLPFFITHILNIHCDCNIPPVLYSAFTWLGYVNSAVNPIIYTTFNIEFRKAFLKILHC
Outline: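 Radioligand displacement with [3H]spiperone on calf striatum membranes; Ki reported.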

[7] = biological target: T1, Alpha-1A adrenergic receptor (Bos taurus) (UniProt P18130); test: Binding affinity was evaluated by Alpha-1 adrenergic receptor in calf cortex by displacing prazosin
T1 sequence (whole entry): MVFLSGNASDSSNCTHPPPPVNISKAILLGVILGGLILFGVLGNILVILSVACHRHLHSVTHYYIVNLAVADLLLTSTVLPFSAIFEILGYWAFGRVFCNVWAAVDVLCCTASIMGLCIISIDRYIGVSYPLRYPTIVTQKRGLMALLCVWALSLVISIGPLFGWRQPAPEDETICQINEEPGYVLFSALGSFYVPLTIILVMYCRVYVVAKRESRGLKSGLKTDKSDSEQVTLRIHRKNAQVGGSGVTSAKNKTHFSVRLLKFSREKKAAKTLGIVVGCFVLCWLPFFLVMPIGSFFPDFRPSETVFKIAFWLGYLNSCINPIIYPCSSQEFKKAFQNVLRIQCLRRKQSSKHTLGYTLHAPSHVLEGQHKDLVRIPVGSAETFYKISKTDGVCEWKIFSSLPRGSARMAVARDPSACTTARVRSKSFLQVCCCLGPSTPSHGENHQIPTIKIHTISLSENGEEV
Outline: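 Radioligand displacement with [3H]prazosin on calf cortex membranes; Ki reported.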

[8] = biological target: 5-hydroxytryptamine receptor 4 (Cavia porcellus) (UniProt O70528); test: Compound was evaluated for the relative potency with respect to serotonin against 5-hydroxytryptamine 4 receptor; type: functional
[9] = biological target: D(1A) dopamine receptor (Bos taurus) (UniProt Q95136); conditions: Striatum
[10] = biological target: T2, Serotonin 3 receptor (5HT3) (Mus musculus) (UniProt Q9JHJ5+P23979)
D(2) dopamine receptor = D(2) dopamine receptor (Bos taurus, UniProt P20288); test: Compound was evaluated for the binding affinity at Dopamine receptor D2
D(2) dopamine receptor, sequence (P20288 whole entry): as the sequence (P20288 whole entry) above
Outline: (§1)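 Radioligand binding to native tissue membranes. Each receptor used its own tissue and [³H]radioligand: 5-HT2A in rat cortex with [³H]ketanserin, 5-HT3 in mouse N1E-115 cells with [³H]tropisetron, α1 in calf cortex with [³H]prazosin, and D2 in calf striatum with [³H]spiperone. Affinity is reported as Ki.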

[11] = biological target: T3, Serotonin 3 receptor (5HT3) (Mus musculus, UniProt Q9JHJ5+P23979); test: Compound was evaluated for the binding affinity at 5- HT3 receptor subtype; type: protein assay
T3 sequence (Q9JHJ5 whole entry): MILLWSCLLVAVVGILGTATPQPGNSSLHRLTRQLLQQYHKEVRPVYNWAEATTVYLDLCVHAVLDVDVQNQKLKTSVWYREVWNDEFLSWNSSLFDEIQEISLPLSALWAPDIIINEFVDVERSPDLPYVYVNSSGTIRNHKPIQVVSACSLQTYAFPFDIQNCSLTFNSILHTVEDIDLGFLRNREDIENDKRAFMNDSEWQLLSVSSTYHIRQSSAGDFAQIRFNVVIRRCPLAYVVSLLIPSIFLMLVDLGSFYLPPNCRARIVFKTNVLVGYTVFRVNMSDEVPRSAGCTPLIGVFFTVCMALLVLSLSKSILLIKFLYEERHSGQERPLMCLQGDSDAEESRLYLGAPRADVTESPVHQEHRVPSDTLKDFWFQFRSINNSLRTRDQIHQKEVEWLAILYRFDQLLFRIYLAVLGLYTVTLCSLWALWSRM
T3 sequence (P23979 whole entry): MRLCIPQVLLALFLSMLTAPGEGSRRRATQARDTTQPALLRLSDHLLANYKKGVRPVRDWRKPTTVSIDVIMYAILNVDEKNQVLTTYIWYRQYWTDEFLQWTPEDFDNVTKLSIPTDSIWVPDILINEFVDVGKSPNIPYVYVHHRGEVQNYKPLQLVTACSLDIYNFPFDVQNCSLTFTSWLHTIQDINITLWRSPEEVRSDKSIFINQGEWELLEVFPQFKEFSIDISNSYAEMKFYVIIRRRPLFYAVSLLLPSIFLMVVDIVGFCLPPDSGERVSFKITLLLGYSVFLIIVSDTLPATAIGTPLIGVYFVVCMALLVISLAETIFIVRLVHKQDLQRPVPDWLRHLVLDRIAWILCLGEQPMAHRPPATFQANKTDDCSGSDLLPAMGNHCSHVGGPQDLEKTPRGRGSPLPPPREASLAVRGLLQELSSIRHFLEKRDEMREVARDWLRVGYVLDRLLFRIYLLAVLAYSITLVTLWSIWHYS
Outline: as §1

[12] = biological target: T2, Serotonin 3 receptor (5HT3) (Mus musculus); remark: listed apart in the source

Row | SMILES | pKD [1] | pD2 [2] | pKD [3] | pD2 [4] | pKD [5] | pKD [6] | pKD [7] | Potency relative to serotonin [8] | pKD [9] | pKD [10] | Ki (D(2) dopamine receptor) [nM] | Ki [11] [nM] | pKD [12]
1 | N=C(N)N/N=C/c1c[nH]c2ccc(O)cc12 | 7.2 | 8.8 | 6.6 | < 5 | 5.4 | < 5 | < 5.5 | 1.5 |  |  |  |  | 
2 | COc1cc(N)c(Cl)cc1C(=O)N[C@H]1CCN(CCCOc2ccc(F)cc2)C[C@H]1OC |  | 6 |  |  |  | 6.5 |  | 0.7 | 5.2 | 7.2 |  |  | 
3 | COc1cc(N)c(Cl)cc1C(=O)N[C@H]1CN2CCC1CC2 |  | 6.8 | < 5 |  |  | < 5 | < 5 | 1.9 | < 5 | 9.5 |  |  | 
4 | NCCc1c[nH]c2ccc(O)cc12 |  | 8.4 |  |  |  |  |  | 1 |  |  |  |  | 
5 | CCN(CC)CCNC(=O)c1cc(Cl)c(N)cc1OC [METOCLOPRAMIDE] |  | 5.6 | 5.4 |  |  | 7.1 | < 5 | 1 | < 5 |  | 80 | 200 | 6.7
